Experimental data reported in ChEMBL document CHEMBL4000163, “Pyrazole derived ultra-short antimicrobial peptidomimetics with potent anti-biofilm activity” (Eur J Med Chem, 2017).
Values after ≈ are worked out from the molar mass of the structure shown. Active and inactive are the calls of the source. No cut-off for these calls is given here.

Tests used:
Escherichia coli [1] = experiment: Antimicrobial activity against Escherichia coli KCTC 1682 incubated for 18 to 20 hrs by broth microdilution assay; format: functional; conditions: read-out: MIC100
Method in brief: (§1)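 Broth microdilution in 1% peptone. Inoculum was 2 × 10⁶ CFU/mL mixed 1:1 with serial 2-fold peptide dilutions and incubated 18–20 h at 37 °C. Growth was read as absorbance at 600 nm; MIC is the lowest peptide concentration giving 100% growth inhibition.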

Pseudomonas aeruginosa [2] = experiment: Antimicrobial activity against Pseudomonas aeruginosa KCTC 1637 incubated for 18 to 20 hrs by broth microdilution assay; format: functional; conditions: read-out: MIC100; method in brief: as §1
[3] = tested on: Staphylococcus epidermidis; experiment: Antimicrobial activity against Staphylococcus epidermidis KCTC 1917 incubated for 18 to 20 hrs by broth microdilution assay; format: functional; conditions: read-out: MIC100; method in brief: as §1
Staphylococcus aureus [4] = experiment: Antimicrobial activity against Staphylococcus aureus KCTC 1621 incubated for 18 to 20 hrs by broth microdilution assay; format: functional; conditions: read-out: MIC100; method in brief: as §1
Pseudomonas aeruginosa [5] = experiment: Potency index, ratio of LL-37 MIC100 to compound MIC100 for Pseudomonas aeruginosa KCTC 1637; format: functional
Staphylococcus aureus [6] = experiment: Potency index, ratio of LL-37 MIC100 to compound MIC100 for Staphylococcus aureus KCTC 1621; format: functional
Staphylococcus aureus [7] = experiment: Potency index, ratio of melittin MIC100 to compound MIC100 for Staphylococcus aureus KCTC 1621; format: functional
Pseudomonas aeruginosa [8] = experiment: Potency index, ratio of melittin MIC100 to compound MIC100 for Pseudomonas aeruginosa KCTC 1637; format: functional
[9] = Therapeutic index, ratio of MHC for sheep RBC to MIC for Staphylococcus epidermidis KCTC 1917
[10] = Therapeutic index, ratio of MHC for sheep RBC to MIC for Staphylococcus aureus KCTC 1621
Enterococcus faecium = experiment: Antibacterial activity against vancomycin-resistant Enterococcus faecium ATCC 51559 after 18 to 20 hrs by broth microdilution assay; format: functional; conditions: read-out: MIC100
Method in brief: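 Broth microdilution in 1% peptone: bacteria at 2 × 10⁶ CFU/mL mixed 1:1 with serial 2-fold peptide dilutions, 18-20 h at 37 °C; growth read as absorbance at 600 nm. MIC taken as lowest concentration giving 100% growth inhibition.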

Escherichia coli [11] = experiment: Induction of outer membrane permeabilization in Escherichia coli KCTC 1682 assessed as NPN uptake by spectrofluorophotometric analysis; format: functional
Method in brief: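 E. coli KCTC 1682 at OD600 0.05 in 5 mM HEPES pH 7.2 with 5 mM KCN; NPN 10 µM final, background fluorescence recorded (ex 350, em 420 nm). Peptide aliquots at various concentrations added and fluorescence followed over time until no further rise.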

Escherichia coli [12] = experiment: Induction of inner membrane permeabilisation in Escherichia coli ML-35 assessed as ONPG hydrolysis up to 30 ug/ml by beta-galactosidase enzyme coupled spectrophotometric analysis; format: functional
Method in brief: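 E. coli ML-35 (constitutive cytoplasmic β-galactosidase, lactose permease-deficient) washed and resuspended to OD600 0.5 in 10 mM sodium phosphate pH 7.4, 100 mM NaCl, with 1.5 mM ONPG. o-Nitrophenol release tracked spectrophotometrically over time after peptide addition at various concentrations.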

Staphylococcus aureus [13] = experiment: Induction of cytoplasmic membrane depolarization in Staphylococcus aureus KCTC 1621 assessed as loss of membrane potential after 1 hr by DiSC3(5) dye based fluorescence assay; format: functional
Escherichia coli [14] = experiment: Antimicrobial activity against Escherichia coli KCTC 1682 using 4 hrs trypsin incubated compound measured after overnight incubation by radial diffusion assay; format: functional
Method in brief: (§2)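 Radial diffusion: mid-log cells (2×10^6 CFU/ml in LB) in 0.7% agarose. Peptide stock (10 mg/mL) added to trypsin in PBS (0.2 µg/mL), 4 h at 37 °C, stopped by liquid-nitrogen freezing; 10 µL on paper discs on the plates, overnight at 37 °C. Clearance-zone diameters measured.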

Staphylococcus aureus [15] = experiment: Antimicrobial activity against Staphylococcus aureus KCTC 1621 using 4 hrs trypsin incubated compound measured after overnight incubation by radial diffusion assay; format: functional; method in brief: as §2
[16] = Therapeutic index, ratio of MHC for sheep RBC to geometric mean of MICs for four bacterial strains
[17] = as above; remark: listed apart in the source
Pseudomonas aeruginosa [18] = experiment: Antibiofilm activity against multidrug-resistant Pseudomonas aeruginosa CCARM 2095 after 24 hrs by crystal violet staining based method; format: functional; conditions: CCARM 2095, 24 h
Method in brief: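 MDRPA 2095 (1×10^6 cfu/mL) in MHB with 0.2% glucose, 24 h at 37 °C with or without peptide (2-fold dilutions, 1-64 µg/mL), six wells each. Wells washed with PBS, methanol-fixed, stained with 0.1% crystal violet 5 min, stain resolubilized in 95% ethanol, absorbance at 600 nm.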

| SMILES | MIC (Escherichia coli [1]) [mg/L] | MIC (Pseudomonas aeruginosa [2]) [mg/L] | MIC [3] [mg/L] | MIC (Staphylococcus aureus [4]) [mg/L] | further results |
| --- | --- | --- | --- | --- | --- |
| N=C(N)NCCC[C@H](NC(=O)c1nn(CCCc2ccccc2)cc1NC(=O)[C@@H](N)CCCNC(=N)N)C(N)=O | > 64 | > 64 | > 64 | 64 (≈ 115 µM) |  |
| N=C(N)NCCC[C@H](NC(=O)c1nn(CCc2cccc3ccccc23)cc1N)C(N)=O | > 64 | > 64 | > 64 | > 64 |  |
| N=C(N)NCCC[C@H](NC(=O)c1nn(CCC(c2ccccc2)c2ccccc2)cc1NC(=O)[C@H](CCCNC(=N)N)NC(=O)c1nn(CCC(c2ccccc2)c2ccccc2)cc1N)C(N)=O | 32 (≈ 34.2 µM) | 32 (≈ 34.2 µM) | 32 (≈ 34.2 µM) | 8 (≈ 8.55 µM) |  |
| N=C(N)NCCC[C@H](NC(=O)c1nn(CCc2cccc3ccccc23)cc1NC(=O)[C@H](CCCNC(=N)N)NC(=O)c1nn(CCc2cccc3ccccc23)cc1NC(=O)[C@H](CCCNC(=N)N)NC(=O)c1nn(CCc2cccc3ccccc23)cc1N)C(N)=O | > 64 | > 64 | 64 (≈ 50.2 µM) | 8 (≈ 6.27 µM) |  |
| N=C(N)NCCC[C@H](NC(=O)c1nn(CCC(c2ccccc2)c2ccccc2)cc1NC(=O)[C@@H](N)CCCNC(=N)N)C(N)=O | > 64 | 8 (≈ 12.6 µM) | > 64 | 8 (≈ 12.6 µM) | Ratio (Pseudomonas aeruginosa [5]): 4 - 8; Ratio (Staphylococcus aureus [6]): 4 - 8; Ratio (Staphylococcus aureus [7]): 2 - 4; Ratio (Pseudomonas aeruginosa [8]): 2 - 4 |
| CC[C@H](C)[C@H](NC(=O)CN)C(=O)NCC(=O)N[C@@H](C)C(=O)N[C@H](C(=O)N[C@@H](CC(C)C)C(=O)N[C@@H](CCCCN)C(=O)N[C@H](C(=O)N[C@@H](CC(C)C)C(=O)N[C@H](C(=O)N[C@H](C(=O)NCC(=O)N[C@@H](CC(C)C)C(=O)N1CCC[C@H]1C(=O)N[C@@H](C)C(=O)N[C@@H](CC(C)C)C(=O)N[C@H](C(=O)N[C@@H](CO)C(=O)N[C@@H](Cc1c[nH]c2ccccc12)C(=O)N[C@H](C(=O)N[C@@H](CCCCN)C(=O)N[C@@H](CCCNC(=N)N)C(=O)N[C@@H](CCCCN)C(=O)N[C@@H](CCCNC(=N)N)C(=O)N[C@@H](CCC(N)=O)C(=O)N[C@@H](CCC(N)=O)C(N)=O)[C@@H](C)CC)[C@@H](C)CC)[C@@H](C)O)[C@@H](C)O)C(C)C)C(C)C [MELITTIN] |  |  |  |  | TI [9]: 0.5; TI [10]: 0.5; MIC (Enterococcus faecium): 16 mg/L (≈ 5.62 µM); Activity (Escherichia coli [11]): Dose-dependent effect; Activity (Escherichia coli [12]): Active; Activity (Staphylococcus aureus [13]): Active; Activity (Escherichia coli [14]): inactive; Activity (Staphylococcus aureus [15]): inactive; TI [16]: 0.5; TI [17]: 0.5 |
| CCC(CC)Cn1cc(NC(=O)[C@@H](N)CCCNC(=N)N)c(C(=O)N[C@@H](CCCNC(=N)N)C(N)=O)n1 | > 64 | > 64 | > 64 | > 64 |  |
| N=C(N)NCCC[C@H](NC(=O)c1nn(CCc2cccc3ccccc23)cc1NC(=O)[C@@H](N)CCCNC(=N)N)C(N)=O | > 64 | > 64 | > 64 | 32 (≈ 54 µM) |  |
| N=C(N)NCCC[C@@H]1NC(=O)c2nn(CCC(c3ccccc3)c3ccccc3)cc2NC(=O)CSCC(C(N)=O)NC(=O)[C@H](CCCNC(=N)N)NC(=O)c2nn(CCC(c3ccccc3)c3ccccc3)cc2NC1=O (some centres not stated) | > 64 | > 64 | 64 (≈ 59.3 µM) | 16 (≈ 14.8 µM) |  |
| N=C(N)NCCC[C@H](NC(=O)c1nn(CCC(c2ccccc2)c2ccccc2)cc1N)C(N)=O | > 64 | 32 (≈ 67.1 µM) | > 64 | > 64 |  |
| CC[C@H](C)[C@H](NC(=O)[C@H](CCCCN)NC(=O)[C@H](CCC(=O)O)NC(=O)[C@H](CCCCN)NC(=O)[C@H](CO)NC(=O)[C@H](CCCCN)NC(=O)[C@H](CCCNC(=N)N)NC(=O)[C@H](Cc1ccccc1)NC(=O)[C@H](Cc1ccccc1)NC(=O)[C@H](CC(=O)O)NC(=O)CNC(=O)[C@H](CC(C)C)NC(=O)[C@@H](N)CC(C)C)C(=O)NCC(=O)N[C@@H](CCCCN)C(=O)N[C@@H](CCC(=O)O)C(=O)N[C@@H](Cc1ccccc1)C(=O)N[C@@H](CCCCN)C(=O)N[C@@H](CCCNC(=N)N)C(=O)N[C@H](C(=O)N[C@H](C(=O)N[C@@H](CCC(N)=O)C(=O)N[C@@H](CCCNC(=N)N)C(=O)N[C@H](C(=O)N[C@@H](CCCCN)C(=O)N[C@@H](CC(=O)O)C(=O)N[C@@H](Cc1ccccc1)C(=O)N[C@@H](CC(C)C)C(=O)N[C@@H](CCCNC(=N)N)C(=O)N[C@@H](CC(N)=O)C(=O)N[C@@H](CC(C)C)C(=O)N[C@H](C(=O)N1CCC[C@H]1C(=O)N[C@@H](CCCNC(=N)N)C(=O)N[C@H](C(=O)N[C@@H](CCC(=O)O)C(=O)N[C@@H](CO)C(=O)O)[C@@H](C)O)C(C)C)[C@@H](C)CC)C(C)C)[C@@H](C)CC [CATHELICIDIN] | 32 (≈ 7.12 µM) | 64 (≈ 14.2 µM) | 32 (≈ 7.12 µM) | 32 (≈ 7.12 µM) | TI [9]: 25.6; TI [10]: 25.6; IC90 (Pseudomonas aeruginosa [18]): 64 mg/L (≈ 14.2 µM); Activity (Escherichia coli [12]): Active; Activity (Staphylococcus aureus [13]): Active; TI [16]: 25.6; TI [17]: 25.6 |
| N=C(N)NCCC[C@H](NC(=O)c1nn(CCC(c2ccccc2)c2ccccc2)cc1NC(=O)[C@H](CCCNC(=N)N)NC(=O)c1nn(CCC(c2ccccc2)c2ccccc2)cc1NC(=O)[C@H](CCCNC(=N)N)NC(=O)c1nn(CCC(c2ccccc2)c2ccccc2)cc1N)C(N)=O | 64 (≈ 45.9 µM) | > 64 | 64 (≈ 45.9 µM) | 32 (≈ 22.9 µM) |  |
| N=C(N)NCCC[C@H](NC(=O)c1nn(CCCc2ccccc2)cc1N)C(N)=O | > 64 | > 64 | > 64 | > 64 |  |
| N=C(N)NCCC[C@H](NC(=O)c1nn(CCc2cccc3ccccc23)cc1NC(=O)[C@H](CCCNC(=N)N)NC(=O)c1nn(CCc2cccc3ccccc23)cc1NC(=O)[C@@H](N)CCCNC(=N)N)C(N)=O | 32 (≈ 31.6 µM) | 8 (≈ 7.9 µM) | 32 (≈ 31.6 µM) | 4 (≈ 3.95 µM) |  |
| CCC(CC)Cn1cc(N)c(C(=O)N[C@@H](CCCNC(=N)N)C(N)=O)n1 | > 64 | > 64 | > 64 | > 64 |  |
